The values that follow come from ChEMBL document CHEMBL1777721, “Phenolic compounds with NF-κB inhibitory effects from the fungus Phellinus baumii” (Bioorg Med Chem Lett, 2011).

One may read the IC50 as the concentration needed to halve the response being measured. The inhibition is the relative decrease from the control value, in per cent.

A short description of test [1]: Inhibition of basal NF-kappaB-dependent reporter gene transcription in androgen-insensitive human PC3 cells. On the technique in general: In a reporter assay the amount or activity of a reporter protein is the signal.
The test system of a further test is LNCaP. The test can be described thus: Inhibition of LPS-induced NF-kappaB-dependent reporter gene transcription in androgen-sensitive human LNCap cells. As to conditions: for inhibition: dose or concentration not given here; call rule not given here. It is filed as cell-based. The gist of the method:
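Luciferase NF-κB reporter assay in androgen-sensitive LNCaP prostate cancer cells. Cells were pretreated with the test compound, then stimulated with LPS to activate NF-κB. Reporter activity was read at three concentrations and expressed as percent reduction of the LPS-induced signal.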

The mark [2] stands for this setting: Homo sapiens, PC-3, read-out: IC50.

On to `O=C1C[C@@H](c2ccc(O)cc2)Oc2cc(O)c(Cc3ccccc3O)c(O)c21`, for which, in test [1] (setting [2]), the IC50 turned out to be 54.5 µM. Same read-out and setting: with `O=c1oc(/C=C/c2ccc(O)c(O)c2)cc2oc3cc(O)c(O)cc3c12` [PHELLIBAUMIN A] the figure was 53 µM.

Turning to `COc1cc(O)c2c(c1Cc1ccccc1O)O[C@@H](c1ccc(O)cc1)CC2=O` [METHYLPHELLIGRIN B], in the test with LNCaP, the Activity result was “Dose-dependent effect” and the inhibition is 62.5%. Further, the IC50 in test [1] (setting [2]) came to 22.5 µM. In the case of `COc1cc(O)c2c(c1Cc1ccccc1O)O[C@H](c1ccc(O)cc1)CC2=O`, in test [1] (setting [2]), the 50% inhibitory concentration (IC50) came out at 22.5 µM. Take `O=c1oc2cc(O)c1-c1cc(O)c(O)cc1/C=C/c1cc3c(c(=O)o1)[C@H](c1cc(O)c(c(=O)o1)-c1cc(O)c(O)cc1/C=C/c1cc4c(c(=O)o1)[C@H]2[C@@H](c1ccc(O)c(O)c1)O4)[C@@H](c1ccc(O)c(O)c1)O3` [PHELLIGRIDIMER A]: in test [1] (pc-3), the IC50 result is listed as “Not Active”. As to `O=c1oc2cc(-c3c(-c4ccc(O)c(O)c4)oc4cc(/C=C/c5ccc(O)c(O)c5)oc(=O)c34)oc(=O)c2c2cc(O)c(O)cc12` [PHELLIGRIDIN H], the concentration for half-maximal inhibition (IC50) in test [1] (setting [2]) was found to be 84.9 µM. `COc1cc2c(c(O)c1Cc1ccccc1O)C(=O)C[C@H](c1ccc(O)cc1)O2`: in the test on LNCaP, the Activity entry was “Dose-dependent effect” and the inhibition came out at 35%. For the same compound, in test [1] (setting [2]), the IC50 worked out at 36.4 µM.

With `O=C(O)/C(=C\c1ccc(O)c(O)c1)c1c(O)cc(/C=C/c2ccc(O)c(O)c2)oc1=O` [PHELLIBAUMIN D], in test [1] (setting [2]), the IC50 was 74.6 µM. On the same count and under the same terms, with `O=c1oc(/C=C/c2ccc(O)c(O)c2)cc(O)c1/C(=C/c1ccc(O)c(O)c1)c1cc2oc(=O)c3cc(O)c(O)cc3c2c(=O)o1` [PHELLIBAUMIN C] the figure was 62.3 µM. With `O=C1C[C@H](c2ccc(O)cc2)Oc2cc(O)c(Cc3ccccc3O)c(O)c21` [PHELLIGRIN A], in the test on LNCaP, the Activity entry is “Dose-dependent effect” and the inhibition was determined as 18.4%. Also, the IC50 in test [1] (setting [2]) came out at 54.5 µM. For `CC(=O)/C(=C\c1ccc(O)c(O)c1)c1c(O)cc(/C=C/c2ccc(O)c(O)c2)oc1=O` [INTERFUNGIN B], the IC50 in test [1] (setting [2]) is 71.2 µM.

As for `CCOC(=O)/C(=C\c1ccc(O)c(O)c1)c1c(O)cc(/C=C/c2ccc(O)c(O)c2)oc1=O` [PHELLIBAUMIN E], the half-inhibitory concentration (IC50) in test [1] (setting [2]) is 52.9 µM. Same read-out and setting: the value for `O=C(O)CC1Oc2cc(/C=C/c3ccc(O)c(O)c3)oc(=O)c2-c2cc(O)c(O)cc21` (stereo not given) [PHELLIBAUMIN B] was 41.4 µM; that for `COc1cc2c(c(O)c1Cc1ccccc1O)C(=O)C[C@@H](c1ccc(O)cc1)O2` was 36.4 µM.
